Test results as given in ChEMBL document CHEMBL4689842, “EUbOPEN Chemogenomics Library wave 1” (2021).

System: HEK-293T
Assay: Multiplex assay against HEK293T;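 as to Population Tubulin-Different-Phenotype (%): share of the cells with healthy nuclei that show this phenotype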
Assay type: toxicity, cell-based
Details: human
How it was run: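 At seeding, live cells were stained with Hoechst33342, BioTracker Green Microtubule Cytoskeleton Dye, MitoTracker Red and Annexin V Alexa Fluor 680. After compound addition they were imaged on a CQ1 microscope at 37°C and 5% CO2, and CellPathfinder machine-learning gating sorted them into Hoechst high-intensity objects or normal cells, with normal cells further split into healthy, pyknosed or fragmented nuclei and pyknosed cells into mitotic or apoptotic. Tubulin, mitochondrial-mass and membrane-permeability phenotypes are given as per cents of cells with healthy nuclei.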

[1] = 12 h, 1 µM, compound concentration 1 uM, replicate 1
[2] = 12 h, 1 µM, compound concentration 1 uM, replicate 2
[3] = 12 h, 10 µM, compound concentration 10 uM, replicate 1
[4] = 12 h, 10 µM, compound concentration 10 uM, replicate 2
[5] = 24 h, 1 µM, compound concentration 1 uM, replicate 1
[6] = 24 h, 1 µM, compound concentration 1 uM, replicate 2
[7] = 24 h, 10 µM, compound concentration 10 uM, replicate 1
[8] = 24 h, 10 µM, compound concentration 10 uM, replicate 2
[9] = 48 h, 1 µM, compound concentration 1 uM, replicate 1
[10] = 48 h, 1 µM, compound concentration 1 uM, replicate 2
[11] = 48 h, 10 µM, compound concentration 10 uM, replicate 1
[12] = 48 h, 10 µM, compound concentration 10 uM, replicate 2

`CCCCCNC(=N)N/N=C/c1c[nH]c2ccc(OC)cc12.O=C(O)/C=C\C(=O)O` [TEGASEROD MALEATE] was tested, and the “Population Apoptotic (%)” value [1] was 45%, the “Population Fragmented Nuclei (%)” value [1] was 20% and the “Population Healthy Nuclei (%)” value [1] was 42%. The “Population Hoechst High Intensity Objects (%)” value [1] was 16%, the “Population Membrane Permeable-Phenotype (%)” value [1] was 4% and the “Population Mitochondria Different-Phenotype (%)” value [1] was 88%. The “Population Mitotic Cells (%)” value [1] was 54%, the “Population Normal (%)” value [1] was 83% and the “Population Pyknosed Nuclei (%)” value [1] was 36%. For the same molecule, the “Population Tubulin-Different-Phenotype (%)” value [1] was 52%, the “Total Cell Count” value [1] was 192 and the “Population Apoptotic (%)” value [2] was 24%. The “Population Fragmented Nuclei (%)” value [2] was 4%, the “Population Healthy Nuclei (%)” value [2] was 35% and the “Population Hoechst High Intensity Objects (%)” value [2] was 1%. The “Population Membrane Permeable-Phenotype (%)” value [2] was 9%, the “Population Mitochondria Different-Phenotype (%)” value [2] was 50% and the “Population Mitotic Cells (%)” value [2] was 75%. The “Population Normal (%)” value [2] was 98%, the “Population Pyknosed Nuclei (%)” value [2] was 59% and the “Population Tubulin-Different-Phenotype (%)” value [2] was 48%. For the same molecule, the “Total Cell Count” value [2] was 204, the “Population Apoptotic (%)” value [3] was 51% and the “Population Fragmented Nuclei (%)” value [3] was 27%. For the same molecule, the “Population Healthy Nuclei (%)” value [3] was 0%, the “Population Hoechst High Intensity Objects (%)” value [3] was 27% and the “Population Membrane Permeable-Phenotype (%)” value [3] was 0%. The “Population Mitochondria Different-Phenotype (%)” value [3] was 0%, the “Population Mitotic Cells (%)” value [3] was 48% and the “Population Normal (%)” value [3] was 72%. The “Population Pyknosed Nuclei (%)” value [3] was 72%, the “Population Tubulin-Different-Phenotype (%)” value [3] was 0% and the “Total Cell Count” value [3] was 295. For the same molecule, the “Population Apoptotic (%)” value [4] was 96%, the “Population Fragmented Nuclei (%)” value [4] was 15% and the “Population Healthy Nuclei (%)” value [4] was 3%. For the same molecule, the “Population Hoechst High Intensity Objects (%)” value [4] was 29%, the “Population Mitotic Cells (%)” value [4] was 3% and the “Population Normal (%)” value [4] was 70%. The “Population Pyknosed Nuclei (%)” value [4] was 81%, the “Population Tubulin-Different-Phenotype (%)” value [4] was 100% and the “Total Cell Count” value [4] was 93. For the same molecule, the “Population Apoptotic (%)” value [5] was 46%, the “Population Fragmented Nuclei (%)” value [5] was 15% and the “Population Healthy Nuclei (%)” value [5] was 60%. The “Population Hoechst High Intensity Objects (%)” value [5] was 13%, the “Population Membrane Permeable-Phenotype (%)” value [5] was 1% and the “Population Mitochondria Different-Phenotype (%)” value [5] was 83%. For the same molecule, the “Population Mitotic Cells (%)” value [5] was 53%, the “Population Normal (%)” value [5] was 86% and the “Population Pyknosed Nuclei (%)” value [5] was 23%. For the same molecule, the “Population Tubulin-Different-Phenotype (%)” value [5] was 46%, the “Total Cell Count” value [5] was 196 and the “Population Apoptotic (%)” value [6] was 24%. For the same molecule, the “Population Fragmented Nuclei (%)” value [6] was 4%, the “Population Healthy Nuclei (%)” value [6] was 54% and the “Population Hoechst High Intensity Objects (%)” value [6] was 3%. For the same molecule, the “Population Membrane Permeable-Phenotype (%)” value [6] was 7%, the “Population Mitochondria Different-Phenotype (%)” value [6] was 46% and the “Population Mitotic Cells (%)” value [6] was 75%. For the same molecule, the “Population Normal (%)” value [6] was 96%, the “Population Pyknosed Nuclei (%)” value [6] was 40% and the “Population Tubulin-Different-Phenotype (%)” value [6] was 43%. For the same molecule, the “Total Cell Count” value [6] was 260, the “Population Apoptotic (%)” value [7] was 54% and the “Population Fragmented Nuclei (%)” value [7] was 31%. For the same molecule, the “Population Healthy Nuclei (%)” value [7] was 0%, the “Population Hoechst High Intensity Objects (%)” value [7] was 35% and the “Population Membrane Permeable-Phenotype (%)” value [7] was 100%. The “Population Mitochondria Different-Phenotype (%)” value [7] was 100%, the “Population Mitotic Cells (%)” value [7] was 45% and the “Population Normal (%)” value [7] was 64%. For the same molecule, the “Population Pyknosed Nuclei (%)” value [7] was 68%, the “Population Tubulin-Different-Phenotype (%)” value [7] was 0% and the “Total Cell Count” value [7] was 288. For the same molecule, the “Population Apoptotic (%)” value [8] was 97%, the “Population Fragmented Nuclei (%)” value [8] was 25% and the “Population Healthy Nuclei (%)” value [8] was 27%. The “Population Hoechst High Intensity Objects (%)” value [8] was 13%, the “Population Membrane Permeable-Phenotype (%)” value [8] was 23% and the “Population Mitochondria Different-Phenotype (%)” value [8] was 9%. For the same molecule, the “Population Mitotic Cells (%)” value [8] was 2%, the “Population Normal (%)” value [8] was 86% and the “Population Pyknosed Nuclei (%)” value [8] was 46%. The “Population Tubulin-Different-Phenotype (%)” value [8] was 85%, the “Total Cell Count” value [8] was 89 and the “Population Fragmented Nuclei (%)” value [9] was 9%. For the same molecule, the “Population Healthy Nuclei (%)” value [9] was 77%, the “Population Hoechst High Intensity Objects (%)” value [9] was 8% and the “Population Membrane Permeable-Phenotype (%)” value [9] was 0%. For the same molecule, the “Population Mitochondria Different-Phenotype (%)” value [9] was 38%, the “Population Normal (%)” value [9] was 91% and the “Population Pyknosed Nuclei (%)” value [9] was 12%. For the same molecule, the “Population Tubulin-Different-Phenotype (%)” value [9] was 30%, the “Total Cell Count” value [9] was 290 and the “Population Apoptotic (%)” value [10] was 33%. The “Population Fragmented Nuclei (%)” value [10] was 7%, the “Population Healthy Nuclei (%)” value [10] was 78% and the “Population Hoechst High Intensity Objects (%)” value [10] was 4%. The “Population Membrane Permeable-Phenotype (%)” value [10] was 5%, the “Population Mitochondria Different-Phenotype (%)” value [10] was 21% and the “Population Mitotic Cells (%)” value [10] was 66%. For the same molecule, the “Population Normal (%)” value [10] was 95%, the “Population Pyknosed Nuclei (%)” value [10] was 14% and the “Population Tubulin-Different-Phenotype (%)” value [10] was 42%. For the same molecule, the “Total Cell Count” value [10] was 411, the “Population Apoptotic (%)” value [11] was 58% and the “Population Fragmented Nuclei (%)” value [11] was 36%. For the same molecule, the “Population Healthy Nuclei (%)” value [11] was 0%, the “Population Hoechst High Intensity Objects (%)” value [11] was 31% and the “Population Membrane Permeable-Phenotype (%)” value [11] was 0%. The “Population Mitochondria Different-Phenotype (%)” value [11] was 0%, the “Population Mitotic Cells (%)” value [11] was 41% and the “Population Normal (%)” value [11] was 68%. The “Population Pyknosed Nuclei (%)” value [11] was 63%, the “Population Tubulin-Different-Phenotype (%)” value [11] was 0% and the “Total Cell Count” value [11] was 277. The “Population Apoptotic (%)” value [12] was 100%, the “Population Fragmented Nuclei (%)” value [12] was 32% and the “Population Healthy Nuclei (%)” value [12] was 47%. The “Population Hoechst High Intensity Objects (%)” value [12] was 6%, the “Population Membrane Permeable-Phenotype (%)” value [12] was 17% and the “Population Mitochondria Different-Phenotype (%)” value [12] was 28%. The “Population Mitotic Cells (%)” value [12] was 0%, the “Population Normal (%)” value [12] was 93% and the “Population Pyknosed Nuclei (%)” value [12] was 20%. The “Population Tubulin-Different-Phenotype (%)” value [12] was 65% and the “Total Cell Count” value [12] was 79.
